Source: ChEMBL document CHEMBL1129669, “Discovery of 1,5-benzodiazepines with peripheral cholecystokinin (CCK-A) receptor agonist activity. 1. Optimization of the agonist "trigger"” (J Med Chem, 1996)
Activity calls are given as the source filed them. The rule behind the calls is not given here.

How the values were obtained:
Cavia porcellus [1] = species: Cavia porcellus; test: Guinea pig gall bladder contraction by the compound at concentration 30 uM in the absence of MK329; assay type: functional
In short: (§1)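 Isolated guinea pig gallbladder incubated with ligand at 37 °C, 30 µM for 30 min or 1 µM for 60 min. Contraction expressed as percent of the contraction induced by 1 µM CCK-8.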

Rattus norvegicus [2] = test: Maximal response of the rat to anorectic potency 30 min after intraperitoneal administration (1 uM/Kg); assay type: functional
Cavia porcellus [3] = species: Cavia porcellus; test: Percentage reversal of isolated guinea pig gall bladder contraction by the compound; assay type: functional
In short: (§2)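 Isolated guinea pig gallbladder contraction induced by test ligand (30 µM screen), then reversed with MK-329 at 1 µM to confirm a CCK-A receptor-mediated response.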

Cavia porcellus [4] = species: Cavia porcellus; test: Guinea pig gall bladder contraction by the compound at concentration 30 uM in the presence of MK329; assay type: functional; in short: as §2
Cavia porcellus [5] = species: Cavia porcellus; test: (§3) Percent contraction of the guinea pig gall bladder uM; assay type: functional; design: concentration or dose not given beside the values; in short: as §1
Rattus norvegicus [6] = species: Rattus norvegicus; test: Anorectic potency in rats conditioned to a palatable liquid diet and fasted for 2 hours; assay type: functional
Cavia porcellus [7] = species: Cavia porcellus; test: Percent contraction of the guinea pig gall bladder uM; Inactive; assay type: functional; in short: as §1
Cavia porcellus [8] = species: Cavia porcellus; test: Antagonist affinity (pKB) against contraction of guinea pig gall bladder measured at a dose 30 uM; assay type: functional
Rattus norvegicus [9] = test: Maximal response of the rat to anorectic potency 30 min after intraperitoneal administration (0.5 uM/Kg); assay type: functional
[10] = molecular target: T1, Cholecystokinin receptor type A (Homo sapiens, UniProt P32238); test: Concentration required to displace [125I]Bolton-Hunter CCK-8 from human Cholecystokinin type A receptor stably expressed in CHO-K1 cells; assay type: cell-based
T1 sequence (P32238 whole entry): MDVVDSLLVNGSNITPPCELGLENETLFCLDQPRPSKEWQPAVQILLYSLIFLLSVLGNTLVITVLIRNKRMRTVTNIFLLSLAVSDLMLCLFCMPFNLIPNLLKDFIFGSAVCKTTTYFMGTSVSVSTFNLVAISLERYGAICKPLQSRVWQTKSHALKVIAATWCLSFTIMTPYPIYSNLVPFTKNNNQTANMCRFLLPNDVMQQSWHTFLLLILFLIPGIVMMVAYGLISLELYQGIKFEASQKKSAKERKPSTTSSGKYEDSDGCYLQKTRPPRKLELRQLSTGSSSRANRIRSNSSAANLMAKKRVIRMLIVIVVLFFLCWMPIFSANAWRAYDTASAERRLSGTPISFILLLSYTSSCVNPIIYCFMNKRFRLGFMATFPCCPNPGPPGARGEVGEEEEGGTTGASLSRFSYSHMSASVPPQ

[11] = molecular target: T2, Gastrin/cholecystokinin type B receptor (Homo sapiens, UniProt P32239); test: Concentration required to displace [125I]Bolton-Hunter CCK-8 from human Cholecystokinin type B receptor expressed in CHO-K1 cells; assay type: cell-based
T2 sequence (P32239 whole entry): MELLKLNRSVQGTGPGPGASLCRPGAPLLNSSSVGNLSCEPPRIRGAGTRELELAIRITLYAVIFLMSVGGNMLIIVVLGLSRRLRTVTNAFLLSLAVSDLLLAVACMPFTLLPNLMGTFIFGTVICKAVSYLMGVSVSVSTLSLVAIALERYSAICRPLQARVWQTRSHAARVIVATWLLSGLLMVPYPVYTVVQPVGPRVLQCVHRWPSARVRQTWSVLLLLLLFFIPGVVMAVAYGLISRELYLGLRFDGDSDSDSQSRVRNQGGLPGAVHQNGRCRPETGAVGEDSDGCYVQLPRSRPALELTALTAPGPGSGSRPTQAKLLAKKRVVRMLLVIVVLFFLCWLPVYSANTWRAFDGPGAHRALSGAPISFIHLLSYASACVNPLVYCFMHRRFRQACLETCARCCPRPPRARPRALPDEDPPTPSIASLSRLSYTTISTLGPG

Cavia porcellus [12] = species: Cavia porcellus; test: as §3; assay type: functional; in short: as §1
Cavia porcellus [13] = species: Cavia porcellus; test: Guinea pig gall bladder contraction by the compound at concentration 1 uM in the absence of MK329; assay type: functional; in short: as §1
Cavia porcellus [14] = species: Cavia porcellus; test: Guinea pig gall bladder contraction by the compound at concentration 1 uM in the presence of MK329; assay type: functional

Compound: CC(C)N(C(=O)CN1C(=O)C(NC(=O)Nc2ccccc2)C(=O)N(c2ccccc2)c2ccccc21)c1ccccc1 (configuration not stated)
- GPGB tension (Cavia porcellus [1]): 2.53 g
- Max response (Rattus norvegicus [2]): 48%
- Reversal (Cavia porcellus [3]): 117%
- GPGB tension (Cavia porcellus [4]): 0.43 g
- Activity (Cavia porcellus [5]): 86%
- ED50 (Rattus norvegicus [6]): 0.95 µmol/kg

Compound: CC(C)N(C(=O)CN1C(=O)C(NC(=O)Nc2ccccc2)C(=O)N(c2ccccc2)c2ccccc21)C(C)C (configuration not stated)
- Activity (Cavia porcellus [5]): 21%

Compound: CCN(CC)C(=O)CN1C(=O)C(NC(=O)Nc2ccccc2)C(=O)N(c2ccccc2)c2ccccc21 (configuration not stated)
- Activity (Cavia porcellus [5]): 38%

Compound: CN(C(=O)CN1C(=O)C(NC(=O)Nc2ccccc2)C(=O)N(c2ccccc2)c2ccccc21)c1ccccc1 (configuration not stated)
- Activity (Cavia porcellus [7]): inactive
- pKB (Cavia porcellus [8]): 6.27

Compound: CSCC[C@H](NC(=O)[C@H](Cc1ccc(OS(=O)(=O)O)cc1)NC(=O)[C@@H](N)CC(=O)O)C(=O)NCC(=O)N[C@@H](Cc1c[nH]c2ccccc12)C(=O)N[C@@H](CCSC)C(=O)N[C@@H](CC(=O)O)C(=O)N[C@@H](Cc1ccccc1)C(N)=O [SINCALIDE]
- Max response (Rattus norvegicus [9]): 96%
- ED50 (Rattus norvegicus [6]): 0.03 µmol/kg

Compound: N#CCCN(C(=O)CN1C(=O)C(NC(=O)Nc2ccccc2)C(=O)N(c2ccccc2)c2ccccc21)c1ccccc1 (configuration not stated)
- Activity (Cavia porcellus [5]): 32%

Compound: CC(C)N(C(=O)CN1C(=O)C(NC(=O)Nc2ccccc2)C(=O)N(c2ccccc2)c2ccccc21)c1ccc(C(=O)O)cc1 (configuration not stated)
- pKB (Cavia porcellus [8]): 6.14
- IC50 [10]: 2510 nM
- IC50 [11]: 39.8 nM
- Activity (Cavia porcellus [5]): 10%

Compound: COc1ccc(N(C(=O)CN2C(=O)C(NC(=O)Nc3ccccc3)C(=O)N(c3ccccc3)c3ccccc32)C(C)C)cc1 (configuration not stated)
- GPGB tension (Cavia porcellus [1]): 2.88 g
- Max response (Rattus norvegicus [2]): 62%
- Activity (Cavia porcellus [12]): 82%
- Reversal (Cavia porcellus [3]): 107%
- IC50 [10]: 79.4 nM
- IC50 [11]: 50.1 nM
- GPGB tension (Cavia porcellus [4]): 0.2 g
- Activity (Cavia porcellus [5]): 93%
- ED50 (Rattus norvegicus [6]): 0.07 µmol/kg

Compound: CC(C)N(C(=O)CN1C(=O)C(NC(=O)Nc2ccccc2)C(=O)N(c2ccccc2)c2ccccc21)c1ccc(N(C)C)cc1.O=C(O)C(F)(F)F (configuration not stated)
- Max response (Rattus norvegicus [2]): 54%
- Activity (Cavia porcellus [12]): 46%
- GPGB tension (Cavia porcellus [13]): 2.55 g
- Reversal (Cavia porcellus [3]): 100%
- IC50 [10]: 63.1 nM
- IC50 [11]: 251 nM
- Activity (Cavia porcellus [5]): 75%
- ED50 (Rattus norvegicus [6]): 0.09 µmol/kg
- GPGB tension (Cavia porcellus [14]): 0.01 g

Compound: CCN(C(=O)CN1C(=O)C(NC(=O)Nc2ccccc2)C(=O)N(c2ccccc2)c2ccccc21)c1ccccc1 (configuration not stated)
- Activity (Cavia porcellus [5]): 66%

Compound: CC(C)N(C(=O)CN1C(=O)C(NC(=O)Nc2ccccc2)C(=O)N(c2ccccc2)c2ccccc21)c1ccc(N2CCOCC2)cc1 (configuration not stated)
- Max response (Rattus norvegicus [2]): 26%
- Activity (Cavia porcellus [12]): 74%
- GPGB tension (Cavia porcellus [13]): 1.88 g
- Reversal (Cavia porcellus [3]): 123%
- IC50 [11]: 158 nM
- ED50 (Rattus norvegicus [6]): 0.2 µmol/kg
- GPGB tension (Cavia porcellus [14]): 0.43 g

Compound: CC(C)N(C(=O)CN1C(=O)C(NC(=O)Nc2ccccc2)C(=O)N(c2ccccc2)c2ccccc21)c1ccc(O)cc1 (configuration not stated)
- GPGB tension (Cavia porcellus [1]): 2.25 g
- Max response (Rattus norvegicus [2]): 74%
- Reversal (Cavia porcellus [3]): 100%
- IC50 [10]: 39.8 nM
- IC50 [11]: 15.8 nM
- GPGB tension (Cavia porcellus [4]): 0 g
- Activity (Cavia porcellus [5]): 81%
- ED50 (Rattus norvegicus [6]): 0.05 µmol/kg

Compound: CC(C)N(C(=O)CN1C(=O)C(NC(=O)Nc2ccccc2)C(=O)N(c2ccccc2)c2ccccc21)c1ccc(F)cc1 (configuration not stated)
- Max response (Rattus norvegicus [2]): 56%
- Activity (Cavia porcellus [12]): 53%
- GPGB tension (Cavia porcellus [13]): 2.14 g
- Reversal (Cavia porcellus [3]): 116%
- IC50 [10]: 100 nM
- IC50 [11]: 31.6 nM
- ED50 (Rattus norvegicus [6]): 0.2 µmol/kg
- GPGB tension (Cavia porcellus [14]): 0.34 g

Compound: O=C(CN1C(=O)C(NC(=O)Nc2ccccc2)C(=O)N(c2ccccc2)c2ccccc21)Nc1ccccc1 (configuration not stated)
- Activity (Cavia porcellus [7]): inactive
- pKB (Cavia porcellus [8]): 6.33

Compound: CCOC(=O)CN(C(=O)CN1C(=O)C(NC(=O)Nc2ccccc2)C(=O)N(c2ccccc2)c2ccccc21)c1ccccc1 (configuration not stated)
- Activity (Cavia porcellus [5]): 16%

Compound: O=C(Nc1ccccc1)NC1C(=O)N(CC(=O)N(c2ccccc2)C2CCCCC2)c2ccccc2N(c2ccccc2)C1=O (configuration not stated)
- Activity (Cavia porcellus [5]): 26%

Compound: O=C(Nc1ccccc1)NC1C(=O)N(CC(=O)N(c2ccccc2)c2ccccc2)c2ccccc2N(c2ccccc2)C1=O (configuration not stated)
- Activity (Cavia porcellus [5]): 43%

Compound: CCCCN(C(=O)CN1C(=O)C(NC(=O)Nc2ccccc2)C(=O)N(c2ccccc2)c2ccccc21)c1ccccc1 (configuration not stated)
- Activity (Cavia porcellus [5]): 27%

Compound: O=C(O)CN(C(=O)CN1C(=O)C(NC(=O)Nc2ccccc2)C(=O)N(c2ccccc2)c2ccccc21)c1ccccc1 (configuration not stated)
- Activity (Cavia porcellus [7]): inactive
- pKB (Cavia porcellus [8]): 6.33

Compound: O=C(Nc1ccccc1)NC1C(=O)N(CC(=O)N(CCNC(=O)OCc2ccccc2)c2ccccc2)c2ccccc2N(c2ccccc2)C1=O (configuration not stated)
- Activity (Cavia porcellus [7]): inactive

Compound: CCCN(C(=O)CN1C(=O)C(NC(=O)Nc2ccccc2)C(=O)N(c2ccccc2)c2ccccc21)c1ccccc1 (configuration not stated)
- Activity (Cavia porcellus [5]): 50%

Compound: NCCN(C(=O)CN1C(=O)C(NC(=O)Nc2ccccc2)C(=O)N(c2ccccc2)c2ccccc21)c1ccccc1 (configuration not stated)
- pKB (Cavia porcellus [8]): 5.88
- Activity (Cavia porcellus [5]): 7%

Compound: CC(C)N(Cc1ccccc1)C(=O)CN1C(=O)C(NC(=O)Nc2ccccc2)C(=O)N(c2ccccc2)c2ccccc21 (configuration not stated)
- Activity (Cavia porcellus [5]): 34%
